From ChEMBL document CHEMBL3997768, “The synthesis and antistaphylococcal activity of dehydroabietic acid derivatives: modifications at C12 and C7” (2017)
≈ marks a conversion by molar mass, not a printed value. Calls of active or inactive are those of the source. The rule behind the calls is not given here.

Key:
Staphylococcus aureus = test: Antibacterial activity against Staphylococcus aureus Newman after 18 hrs by two fold serial dilution method; type: functional
How it was run: (§1)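 Strains were grown overnight at 37 °C in TSB without antibiotic, diluted 1000-fold, and grown 2–3 h to A600 0.6. They were then diluted 1:400 in fresh TSB. Compounds in DMSO were two-fold serially diluted to a final 0.39–50 and mixed with an equal volume of bacteria. A600 was read after 18 h. MIC is the lowest concentration inhibiting growth. Triplicate; vancomycin and tetracycline were positive controls.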

Escherichia coli = test: Antibacterial activity against Escherichia coli AB1157 at 50 ug/ml after 18 hrs by two fold serial dilution method; type: functional; how it was run: as §1

Row | MIC (Staphylococcus aureus) | SMILES | Activity (Escherichia coli)
1 | 41.6 to 66.6 µM (≈ 12.5 to 20 µg/mL) | CC(C)c1ccc2c(c1)CC[C@H]1[C@](C)(C(=O)O)CCC[C@]21C [DEHYDROABIETIC ACID] | inactive
2 | 5.88 to 7.84 µM (≈ 3.75 to 5 µg/mL) | CC(C)c1cc2c(cc1Br)[C@@]1(C)CCC[C@@](C)(C(=O)O)[C@@H]1C/C2=N\OCCNC(=O)Cc1ccc(C(F)(F)F)cc1 | inactive
3 | 7.84 µM (≈ 5 µg/mL) | CC(C)c1cc2c(cc1Br)[C@@]1(C)CCC[C@@](C)(C(=O)O)[C@@H]1C/C2=N\OCCNC(=O)Cc1ccccc1C(F)(F)F | inactive
4 | 8.54 to 10.7 µM (≈ 5 to 6.25 µg/mL) | COc1ccccc1C(=O)NCCO/N=C1\C[C@H]2[C@](C)(C(=O)O)CCC[C@]2(C)c2cc(Br)c(C(C)C)cc21 | inactive
5 | 5.69 to 7.58 µM (≈ 3.75 to 5 µg/mL) | CC(C)c1cc2c(cc1Br)[C@@]1(C)CCC[C@@](C)(C(=O)O)[C@@H]1C/C2=N\OCCCNC(=O)c1c(F)c(F)c(F)c(F)c1F | inactive
6 | 13.6 to 18.2 µM (≈ 7.5 to 10 µg/mL) | CCCCCC(=O)NCCO/N=C1\C[C@H]2[C@](C)(C(=O)O)CCC[C@]2(C)c2cc(Br)c(C(C)C)cc21 | inactive
7 | 13.1 to 17.4 µM (≈ 7.5 to 10 µg/mL) | CC(C)c1cc2c(cc1Br)[C@@]1(C)CCC[C@@](C)(C(=O)O)[C@@H]1C/C2=N\OCCNC(=O)c1ccccc1F | inactive
8 | 36.7 to 45.8 µM (≈ 20 to 25 µg/mL) | CC(C)c1cc2c(cc1Br)[C@@]1(C)CCC[C@@](C)(C(=O)O)[C@@H]1C/C2=N\OCCNC(=O)c1ccco1 | inactive
9 | 8.51 to 10.6 µM (≈ 5 to 6.25 µg/mL) | CC(C)c1cc2c(cc1Br)[C@@]1(C)CCC[C@@](C)(C(=O)O)[C@@H]1C/C2=N\OCCCNC(=O)c1ccccc1F | inactive
10 | 13 to 17.4 µM (≈ 7.5 to 10 µg/mL) | Cc1ccc(C(=O)NCCO/N=C2\C[C@H]3[C@](C)(C(=O)O)CCC[C@]3(C)c3cc(Br)c(C(C)C)cc32)s1 | inactive
11 | 5.02 to 8.02 µM (≈ 3.13 to 5 µg/mL) | CC(C)c1cc2c(cc1Br)[C@@]1(C)CCC[C@@](C)(C(=O)O)[C@@H]1C/C2=N\OCCNC(=O)c1ccc(C(F)(F)F)cc1 | inactive
12 | > 111 µM | CC(C)c1cc2c(cc1Br)[C@@]1(C)CCC[C@@](C)(C(=O)O)[C@@H]1C/C2=N\OCCN | inactive
13 | 6.36 to 8.48 µM (≈ 3.75 to 5 µg/mL) | Cc1ccc(C(=O)NCCCO/N=C2\C[C@H]3[C@](C)(C(=O)O)CCC[C@]3(C)c3cc(Br)c(C(C)C)cc32)s1 | inactive
14 | 76.7 to 95.9 µM (≈ 40 to 50 µg/mL) | CC(C)C(=O)NCCO/N=C1\C[C@H]2[C@](C)(C(=O)O)CCC[C@]2(C)c2cc(Br)c(C(C)C)cc21 | inactive
15 | 17.1 µM (≈ 10 µg/mL) | CC(C)c1cc2c(cc1Br)[C@@]1(C)CCC[C@@](C)(C(=O)O)[C@@H]1C/C2=N\OCCCNC(=O)Cc1ccccc1 | inactive
16 | > 86.9 µM | CC(C)c1cc2c(cc1Br)[C@@]1(C)CCC[C@@](C)(C(=O)O)[C@@H]1C/C2=N\OCCCNC(=O)c1cccs1 | inactive
17 | > 41.1 µM | CC(C)c1cc2c(cc1Br)[C@@]1(C)CCC[C@@](C)(C(=O)O)[C@@H]1C/C2=N\OCCCNC(=O)c1cc2ccccc2[nH]1 | inactive
18 | 12.5 to 16.7 µM (≈ 7.5 to 10 µg/mL) | COc1ccc(C(=O)NCCCO/N=C2\C[C@H]3[C@](C)(C(=O)O)CCC[C@]3(C)c3cc(Br)c(C(C)C)cc32)cc1 | inactive
19 | 17.6 µM (≈ 10 µg/mL) | CC(C)c1cc2c(cc1Br)[C@@]1(C)CCC[C@@](C)(C(=O)O)[C@@H]1C/C2=N\OCCNC(=O)Cc1ccccc1 | inactive
20 | > 89 µM | CC(C)c1cc2c(cc1Br)[C@@]1(C)CCC[C@@](C)(C(=O)O)[C@@H]1C/C2=N\OCCNC(=O)c1ccsc1 | inactive
21 | 4.28 to 6.42 µM (≈ 2.5 to 3.75 µg/mL) | CCc1ccc(C(=O)NCCO/N=C2\C[C@H]3[C@](C)(C(=O)O)CCC[C@]3(C)c3cc(Br)c(C(C)C)cc32)cc1 | inactive
22 | 7.67 µM (≈ 5 µg/mL) | CC(C)c1cc2c(cc1Br)[C@@]1(C)CCC[C@@](C)(C(=O)O)[C@@H]1C/C2=N\OCCCNC(=O)Cc1ccccc1C(F)(F)F | inactive
